Reference: paper PMC10583827 (RSC Medicinal Chemistry, 2023)

Legend:
[1] = Cyclic voltammetry; assay type: physicochemical; settings: acetonitrile; for ipa/ipc, ratio of anodic to cathodic current / ΔEp, wave potential separation (Epa − Epc): scan rate 100 mV s−1; for E1/2, half wave potential (E1/2 = (Epa + Epc)/2) / Epa, anodic wave potential / Epc, cathodic wave potential: scan rate 100 mV s−1, V vs. Ag/AgCl
Method in brief: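 Test compound at 0.5 mM in anhydrous acetonitrile with 0.1 M […] as background electrolyte. Three-electrode cell: glassy carbon working, Pt wire counter, Ag/AgCl reference. Scanned from −1.7 to +1.0 V at 100 mV s−1 with a 20 mV E step, 6 cycles per compound, at 25 °C. Half-wave potentials were taken from the voltammograms.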

[2] = Host macrophage cytotoxicity, resazurin assay; assay type: cell-based; settings: human, PMA-differentiated THP-1 cells (macrophages)

Compound | ipa/ipc, ratio of anodic to cathodic current [1] | ΔEp, wave potential separation (Epa − Epc) [1] | E1/2, half wave potential (E1/2 = (Epa + Epc)/2) [1] | Epa, anodic wave potential [1] | Epc, cathodic wave potential [1] | IC50 at 72 h [2]
O=Cc1ccc([N+](=O)[O-])s1 [NTA, 5-nitrothiophene-2-carboxaldehyde, reference compound] | 0.755 | 0.20 V | −0.96 V | −0.86 V | −1.06 V | 
O=[N+]([O-])c1ccc(/C=N/N=C/c2ccc([N+](=O)[O-])s2)cc1 [9b, (1E,2E)-1-(4-Nitrobenzylidene)-2-[(5-nitrothiophen-2-yl)methylene]hydrazine] | 0.951 | 0.24 V | −0.94 V | −0.82 V | −1.06 V | 
O=C(Cn1ccnc1[N+](=O)[O-])NCc1ccccc1 [Bzn, benznidazole, reference compound] |  |  |  |  |  | > 100 µM
NC(=O)N/N=C/c1ccc([N+](=O)[O-])o1 [NFZ, nitrofurazone, reference compound] |  |  |  |  |  | > 100 µM
O=Cc1ccc([N+](=O)[O-])o1 [NFA, 5-nitro-2-furaldehyde, reference compound] | 0.967 | 0.28 V | −0.88 V | −0.74 V | −1.02 V | 
O=[N+]([O-])c1ccc(/C=N/N=C/c2ccccc2)o1 [1a, (1E,2E)-1-Benzylidene-2-[(5-nitrofuran-2-yl)methylene]hydrazine] | 1.016 | 0.24 V | −0.88 V | −0.76 V | −1.00 V | > 100 µM
O=[N+]([O-])c1ccc(/C=N/N=C/c2ccc(O)cc2)o1 [8a, 4-{(E)-{(E)-[(5-Nitrofuran-2-yl)methylene]hydrazono}methyl}phenol] | 0.943 | 0.26 V | −0.95 V | −0.82 V | −1.08 V | 

The next lines start with results.

ipa/ipc, ratio of anodic to cathodic current [1] | ΔEp, wave potential separation (Epa − Epc) [1] | E1/2, half wave potential (E1/2 = (Epa + Epc)/2) [1] | Epa, anodic wave potential [1] | Epc, cathodic wave potential [1] | Compound | IC50 at 72 h [2]
1.000 | 0.24 V | −0.90 V | −0.78 V | −1.02 V | Cc1ccc(/C=N/N=C/c2ccc([N+](=O)[O-])s2)cc1 [5b, (1E,2E)-1-(4-Methylbenzylidene)-2-[(5-nitrothiophen-2-yl)methylene]hydrazine] | 
0.889 | 0.22 V | −0.85 V | −0.74 V | −0.96 V | O=[N+]([O-])c1ccc(/C=N/N=C/c2ccc(Cl)cc2)s1 [3b, (1E,2E)-1-(4-Chlorobenzylidene)-2-[(5-nitrothiophen-2-yl)methylene]hydrazine] | 
0.990 | 0.24 V | −0.92 V | −0.80 V | −1.04 V | COc1ccc(/C=N/N=C/c2ccc([N+](=O)[O-])s2)cc1 [6b, (1E,2E)-1-(4-Methoxybenzylidene)-2-[(5-nitrothiophen-2-yl)methylene]hydrazine] | 
0.961 | 0.24 V | −0.92 V | −0.80 V | −1.04 V | O=[N+]([O-])c1ccc(/C=N/N=C/c2ccc(Br)cc2)s1 [4b, (1E,2E)-1-(4-Bromobenzylidene)-2-[(5-nitrothiophen-2-yl)methylene]hydrazine] | 
